Reference: ChEMBL document CHEMBL5678815 (Clin Cancer Res, 2017)
Active and inactive are the calls of the source. No cut-off for these calls is given here.

Experiments:
[1] = target: Serine/threonine-protein kinase PLK4 (Homo sapiens) (UniProt O00444); assay: Inhibition of human PLK4 assessed as remaining activity at 1 uM by ATP-competition binding assay relative to control
Procedure, shortened: (§1)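 Single-concentration (1 μM) screen in an ATP-site-dependent competition binding assay (KINOMEscan, outsourced) covering 395 human kinases, mutants included. Non-covalent binding was read as the remaining signal relative to the control signal.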

[2] = test system: Hepatocyte growth factor receptor (Homo sapiens), P08581 [M1250T]; assay: Inhibition of human MET M1250T mutant assessed as remaining activity at 1 uM by ATP-competition binding assay relative to control
Procedure, shortened: (§2)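 Single-point profiling at 1μM in an ATP-site-dependent competition binding assay across a panel of 395 human kinases, including mutant forms. The read-out is kinase binding signal in the presence of test agent, expressed as inhibition relative to the control signal. This screen assessed noncovalent binding interactions.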

[3] = target: Homeodomain-interacting protein kinase 1 (Homo sapiens) (UniProt Q86Z02); assay: Inhibition of human HIPK1 assessed as remaining activity at 1 uM by ATP-competition binding assay relative to control; procedure, shortened: as §2
[4] = target: Epidermal growth factor receptor (Homo sapiens) (UniProt P00533); assay: Inhibition of human EGFR assessed as remaining activity at 1 uM by ATP-competition binding assay relative to control
Procedure, shortened: (§3)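 KINOMEscan ATP-site-dependent competition binding panel of 395 human kinases, with compound tested at 1 μM. Binding is reported as remaining signal relative to control.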

[5] = target: Activin receptor type-1-like (Homo sapiens) (UniProt P37023); assay: Inhibition of human ACVRL1 assessed as remaining activity at 1 uM by ATP-competition binding assay relative to control; procedure, shortened: as §3
[6] = target: Serine/threonine-protein kinase N1 (Homo sapiens) (UniProt Q16512); assay: Inhibition of human PKN1 assessed as remaining activity at 1 uM by ATP-competition binding assay relative to control; procedure, shortened: as §1
[7] = target: Serine/threonine-protein kinase LATS1 (Homo sapiens) (UniProt O95835); assay: Inhibition of human LATS1 assessed as remaining activity at 1 uM by ATP-competition binding assay relative to control; procedure, shortened: as §2
[8] = test system: Serine/threonine-protein kinase B-raf (Homo sapiens), P15056 [V600E]; assay: Inhibition of human BRAF V600E mutant assessed as remaining activity at 1 uM by ATP-competition binding assay relative to control; procedure, shortened: as §3
[9] = target: Cyclin-dependent kinase 9 (Homo sapiens) (UniProt P50750); assay: Inhibition of human CDK9 assessed as remaining activity at 1 uM by ATP-competition binding assay relative to control; procedure, shortened: as §3
[10] = target: Serine/threonine-protein kinase 17A (Homo sapiens) (UniProt Q9UEE5); assay: Inhibition of human DRAK1 assessed as remaining activity at 1 uM by ATP-competition binding assay relative to control; procedure, shortened: as §3
[11] = target: Tyrosine-protein kinase Srms (Homo sapiens) (UniProt Q9H3Y6); assay: Inhibition of human SRMS assessed as remaining activity at 1 uM by ATP-competition binding assay relative to control; procedure, shortened: as §1
[12] = target: RAC-alpha serine/threonine-protein kinase (Homo sapiens) (UniProt P31749); assay: Inhibition of human AKT1 assessed as remaining activity at 1 uM by ATP-competition binding assay relative to control; procedure, shortened: as §3
[13] = target: Maternal embryonic leucine zipper kinase (Homo sapiens) (UniProt Q14680); assay: Inhibition of human MELK assessed as remaining activity at 1 uM by ATP-competition binding assay relative to control; procedure, shortened: as §2
[14] = target: Serine/threonine-protein kinase TNNI3K (Homo sapiens) (UniProt Q59H18); assay: Inhibition of human TNNI3K assessed as remaining activity at 1 uM by ATP-competition binding assay relative to control; procedure, shortened: as §1
[15] = target: Serine/threonine-protein kinase B-raf (Homo sapiens) (UniProt P15056); assay: Inhibition of human BRAF assessed as remaining activity at 1 uM by ATP-competition binding assay relative to control; procedure, shortened: as §3
[16] = target: Dual specificity protein kinase CLK1 (Homo sapiens) (UniProt P49759); assay: Inhibition of human CLK1 assessed as remaining activity at 1 uM by ATP-competition binding assay relative to control; procedure, shortened: as §3
[17] = target: Serine/threonine-protein kinase N2 (Homo sapiens) (UniProt Q16513); assay: Inhibition of human PKN2 assessed as remaining activity at 1 uM by ATP-competition binding assay relative to control; procedure, shortened: as §1
[18] = target: Serine/threonine-protein kinase Nek7 (Homo sapiens) (UniProt Q8TDX7); assay: Inhibition of human NEK7 assessed as remaining activity at 1 uM by ATP-competition binding assay relative to control; procedure, shortened: as §2
[19] = target: cGMP-dependent protein kinase 1 (Homo sapiens) (UniProt Q13976); assay: Inhibition of human PRKG1 assessed as remaining activity at 1 uM by ATP-competition binding assay relative to control; procedure, shortened: as §1
[20] = target: Calcium/calmodulin-dependent protein kinase type 1G (Homo sapiens) (UniProt Q96NX5); assay: Inhibition of human CAMK1G assessed as remaining activity at 1 uM by ATP-competition binding assay relative to control; procedure, shortened: as §3
[21] = target: Receptor tyrosine-protein kinase erbB-4 (Homo sapiens) (UniProt Q15303); assay: Inhibition of human ERBB4 at <100 nM by ATP-Competition Binding Assay
Sequence of Receptor tyrosine-protein kinase erbB-4 (Homo sapiens) (Q15303 whole entry): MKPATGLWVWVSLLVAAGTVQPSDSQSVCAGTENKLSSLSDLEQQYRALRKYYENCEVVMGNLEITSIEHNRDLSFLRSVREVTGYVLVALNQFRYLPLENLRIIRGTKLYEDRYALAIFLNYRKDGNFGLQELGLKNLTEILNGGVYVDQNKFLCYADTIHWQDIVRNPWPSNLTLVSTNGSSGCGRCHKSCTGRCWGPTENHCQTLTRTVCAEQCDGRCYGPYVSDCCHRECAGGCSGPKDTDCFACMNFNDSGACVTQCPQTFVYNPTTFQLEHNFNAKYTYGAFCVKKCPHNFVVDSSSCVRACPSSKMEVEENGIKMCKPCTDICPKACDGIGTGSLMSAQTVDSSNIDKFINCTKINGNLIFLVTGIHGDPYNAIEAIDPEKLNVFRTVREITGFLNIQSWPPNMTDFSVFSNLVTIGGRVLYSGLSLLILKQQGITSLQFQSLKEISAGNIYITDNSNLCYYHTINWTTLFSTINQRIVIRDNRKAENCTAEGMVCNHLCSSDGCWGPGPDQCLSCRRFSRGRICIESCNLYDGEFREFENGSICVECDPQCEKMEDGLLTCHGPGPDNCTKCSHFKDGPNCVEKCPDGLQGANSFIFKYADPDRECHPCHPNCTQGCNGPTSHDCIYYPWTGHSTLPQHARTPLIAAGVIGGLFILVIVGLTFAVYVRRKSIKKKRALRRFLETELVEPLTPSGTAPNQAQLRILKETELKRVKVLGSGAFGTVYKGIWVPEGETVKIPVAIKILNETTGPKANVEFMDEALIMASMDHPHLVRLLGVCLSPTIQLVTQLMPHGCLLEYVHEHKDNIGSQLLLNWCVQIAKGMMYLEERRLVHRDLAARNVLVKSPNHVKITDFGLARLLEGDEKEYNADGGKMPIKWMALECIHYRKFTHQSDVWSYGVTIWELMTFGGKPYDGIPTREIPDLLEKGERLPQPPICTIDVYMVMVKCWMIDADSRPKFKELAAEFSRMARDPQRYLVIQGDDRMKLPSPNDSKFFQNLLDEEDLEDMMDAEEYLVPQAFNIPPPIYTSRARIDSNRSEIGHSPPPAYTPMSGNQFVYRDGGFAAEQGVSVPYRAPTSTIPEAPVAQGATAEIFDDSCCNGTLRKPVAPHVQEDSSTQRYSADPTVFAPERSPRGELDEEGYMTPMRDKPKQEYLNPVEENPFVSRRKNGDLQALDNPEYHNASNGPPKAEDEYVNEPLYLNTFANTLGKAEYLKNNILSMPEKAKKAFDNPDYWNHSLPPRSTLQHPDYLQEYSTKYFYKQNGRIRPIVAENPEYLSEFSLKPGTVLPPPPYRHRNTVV

Sequence of Dual specificity protein kinase CLK1 (Homo sapiens) (P49759 whole entry, looked up): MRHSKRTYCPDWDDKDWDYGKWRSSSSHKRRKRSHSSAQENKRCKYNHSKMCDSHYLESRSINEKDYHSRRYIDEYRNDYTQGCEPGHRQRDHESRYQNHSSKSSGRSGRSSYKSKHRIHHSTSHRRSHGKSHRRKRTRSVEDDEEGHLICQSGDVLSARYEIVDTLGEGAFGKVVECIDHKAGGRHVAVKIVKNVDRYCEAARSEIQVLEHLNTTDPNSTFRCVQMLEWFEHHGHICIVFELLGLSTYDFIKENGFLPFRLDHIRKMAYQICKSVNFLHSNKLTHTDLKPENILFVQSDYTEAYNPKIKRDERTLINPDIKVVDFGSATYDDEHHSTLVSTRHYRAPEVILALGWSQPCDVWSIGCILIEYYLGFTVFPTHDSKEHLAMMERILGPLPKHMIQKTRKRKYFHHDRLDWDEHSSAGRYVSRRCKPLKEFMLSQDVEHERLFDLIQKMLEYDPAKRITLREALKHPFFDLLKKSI
Sequence of Tyrosine-protein kinase Srms (Homo sapiens) (Q9H3Y6 whole entry): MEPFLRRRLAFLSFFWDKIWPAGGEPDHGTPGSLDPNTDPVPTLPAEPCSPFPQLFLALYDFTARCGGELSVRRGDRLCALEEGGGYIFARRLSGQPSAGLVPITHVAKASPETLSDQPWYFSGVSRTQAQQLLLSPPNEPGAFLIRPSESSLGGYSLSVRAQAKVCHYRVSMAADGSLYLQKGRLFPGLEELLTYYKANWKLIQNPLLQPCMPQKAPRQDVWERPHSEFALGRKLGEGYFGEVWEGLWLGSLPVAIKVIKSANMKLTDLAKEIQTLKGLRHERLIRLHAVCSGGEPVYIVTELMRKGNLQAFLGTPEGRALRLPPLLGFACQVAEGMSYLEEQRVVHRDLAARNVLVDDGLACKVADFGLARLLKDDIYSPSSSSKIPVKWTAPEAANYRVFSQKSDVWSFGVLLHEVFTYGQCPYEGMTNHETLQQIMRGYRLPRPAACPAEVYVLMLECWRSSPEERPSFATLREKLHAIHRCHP
Sequence of cGMP-dependent protein kinase 1 (Homo sapiens) (Q13976 whole entry): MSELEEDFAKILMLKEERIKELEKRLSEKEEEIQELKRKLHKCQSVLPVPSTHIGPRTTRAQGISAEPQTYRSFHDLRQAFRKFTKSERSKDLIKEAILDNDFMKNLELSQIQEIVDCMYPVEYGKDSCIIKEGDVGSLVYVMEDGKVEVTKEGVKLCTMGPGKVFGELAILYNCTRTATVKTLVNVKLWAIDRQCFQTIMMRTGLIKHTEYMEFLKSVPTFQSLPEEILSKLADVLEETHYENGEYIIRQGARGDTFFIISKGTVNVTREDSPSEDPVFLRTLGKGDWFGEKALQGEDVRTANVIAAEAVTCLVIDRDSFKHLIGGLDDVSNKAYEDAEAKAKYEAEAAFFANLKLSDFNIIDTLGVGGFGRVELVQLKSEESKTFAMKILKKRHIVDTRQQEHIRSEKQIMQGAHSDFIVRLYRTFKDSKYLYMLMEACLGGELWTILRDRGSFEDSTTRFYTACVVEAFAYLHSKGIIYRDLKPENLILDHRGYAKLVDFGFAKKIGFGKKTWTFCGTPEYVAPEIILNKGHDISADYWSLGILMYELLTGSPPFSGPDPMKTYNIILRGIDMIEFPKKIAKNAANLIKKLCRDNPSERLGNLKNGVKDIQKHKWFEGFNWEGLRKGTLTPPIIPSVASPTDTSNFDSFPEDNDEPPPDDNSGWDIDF
Sequence of Cyclin-dependent kinase 9 (Homo sapiens) (P50750 whole entry): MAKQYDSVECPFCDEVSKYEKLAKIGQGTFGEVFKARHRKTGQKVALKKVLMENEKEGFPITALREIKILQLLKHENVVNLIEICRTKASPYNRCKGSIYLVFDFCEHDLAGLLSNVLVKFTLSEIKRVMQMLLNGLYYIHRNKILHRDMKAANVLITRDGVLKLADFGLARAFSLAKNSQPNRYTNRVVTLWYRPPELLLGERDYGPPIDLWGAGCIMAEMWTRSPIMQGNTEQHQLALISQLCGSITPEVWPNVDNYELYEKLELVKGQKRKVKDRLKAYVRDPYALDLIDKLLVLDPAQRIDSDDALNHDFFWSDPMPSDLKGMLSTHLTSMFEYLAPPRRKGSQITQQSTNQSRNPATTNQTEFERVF
Sequence of Serine/threonine-protein kinase 17A (Homo sapiens) (Q9UEE5 whole entry): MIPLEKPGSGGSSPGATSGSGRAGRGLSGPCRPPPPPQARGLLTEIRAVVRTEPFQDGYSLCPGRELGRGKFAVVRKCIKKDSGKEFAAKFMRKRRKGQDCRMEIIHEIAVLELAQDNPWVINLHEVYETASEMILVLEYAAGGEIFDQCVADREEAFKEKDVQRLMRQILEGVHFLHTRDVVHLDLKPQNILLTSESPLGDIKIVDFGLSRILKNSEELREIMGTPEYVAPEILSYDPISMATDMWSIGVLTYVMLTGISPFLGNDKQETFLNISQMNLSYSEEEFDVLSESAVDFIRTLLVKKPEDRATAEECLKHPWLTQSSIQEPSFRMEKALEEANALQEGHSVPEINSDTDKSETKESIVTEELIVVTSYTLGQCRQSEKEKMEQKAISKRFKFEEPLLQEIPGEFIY
Sequence of Serine/threonine-protein kinase TNNI3K (Homo sapiens) (Q59H18 whole entry): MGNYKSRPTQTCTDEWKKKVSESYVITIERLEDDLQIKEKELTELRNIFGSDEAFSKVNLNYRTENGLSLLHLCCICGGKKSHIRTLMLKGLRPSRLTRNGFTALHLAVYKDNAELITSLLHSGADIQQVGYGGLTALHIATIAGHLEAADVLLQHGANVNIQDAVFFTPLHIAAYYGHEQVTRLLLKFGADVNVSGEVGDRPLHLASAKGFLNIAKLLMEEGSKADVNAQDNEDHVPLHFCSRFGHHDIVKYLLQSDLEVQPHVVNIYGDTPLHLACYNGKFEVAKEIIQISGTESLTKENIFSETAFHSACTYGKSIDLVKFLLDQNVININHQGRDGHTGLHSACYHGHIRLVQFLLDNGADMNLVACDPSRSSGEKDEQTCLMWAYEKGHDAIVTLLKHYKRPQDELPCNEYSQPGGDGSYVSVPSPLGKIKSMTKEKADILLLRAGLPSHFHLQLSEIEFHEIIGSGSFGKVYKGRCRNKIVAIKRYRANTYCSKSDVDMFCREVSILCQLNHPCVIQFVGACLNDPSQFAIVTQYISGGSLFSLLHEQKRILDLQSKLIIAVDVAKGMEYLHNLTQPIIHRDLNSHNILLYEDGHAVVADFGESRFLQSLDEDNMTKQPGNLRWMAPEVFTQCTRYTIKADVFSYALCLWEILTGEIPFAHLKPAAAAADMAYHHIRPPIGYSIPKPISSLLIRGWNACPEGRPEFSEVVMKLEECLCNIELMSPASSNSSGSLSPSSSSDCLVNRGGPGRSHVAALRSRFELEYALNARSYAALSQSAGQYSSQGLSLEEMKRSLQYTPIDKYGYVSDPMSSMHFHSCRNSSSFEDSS
Sequence of Serine/threonine-protein kinase Nek7 (Homo sapiens) (Q8TDX7 whole entry, looked up): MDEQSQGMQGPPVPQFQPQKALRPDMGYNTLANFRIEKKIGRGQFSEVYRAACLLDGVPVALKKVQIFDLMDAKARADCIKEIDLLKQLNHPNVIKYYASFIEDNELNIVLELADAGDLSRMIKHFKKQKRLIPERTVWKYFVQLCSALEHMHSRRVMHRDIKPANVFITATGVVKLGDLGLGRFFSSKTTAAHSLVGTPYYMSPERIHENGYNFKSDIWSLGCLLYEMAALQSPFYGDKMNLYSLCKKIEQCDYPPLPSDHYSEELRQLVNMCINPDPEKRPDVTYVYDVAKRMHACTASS

For CC#CC(=O)N1CCC[C@H]1c1nc(-c2ccc(C(=O)Nc3ccccn3)cc2)c2c(N)nccn12 [ACALABRUTINIB], the Activity [1] was 80%, the Activity [2] was 90% and the Activity [3] was 90%. It also gave an Activity [4] of 75%, an Activity [5] of 76% and an Activity [6] of 94%. It also gave an Activity [7] of 93%, an Activity [8] of 44% and an Activity [9] of 87%. For the same compound, the Activity [10] was 87%, the Activity [11] was 67% and the Activity [12] was 93%. For the same compound, the Activity [13] was 76%, the Activity [14] was 38% and the Activity [15] was 64%. The Activity [16] was 94%, the Activity [17] was 86% and the Activity [18] was 80%. The Activity [19] was 70%, the Activity [20] was 95% and the inhibition [21] was “Active”.
